For one assay, the system named is dullard. Particulars: dullard-catalyzed hydrolysis of generic substrate; cited from earlier work.
Assay [1] addresses T1, Dullard 46–244 (Homo sapiens, UniProt O95476).
T1 sequence (O95476 46-244): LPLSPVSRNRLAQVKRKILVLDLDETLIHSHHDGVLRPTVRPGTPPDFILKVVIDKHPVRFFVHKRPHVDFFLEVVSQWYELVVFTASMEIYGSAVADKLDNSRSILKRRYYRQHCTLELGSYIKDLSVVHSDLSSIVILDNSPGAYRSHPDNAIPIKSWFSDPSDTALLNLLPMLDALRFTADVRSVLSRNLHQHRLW
In words: Biomol Green phosphate reagent. In kind it is biochemical. The conditions noted are these: values in parentheses, 25 °C. A digest of the protocol:
(§1)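 Dullard residues 46–244 expressed in E. coli and purified to >95% by SDS/PAGE. Substrates were Pro/Thr/Ser-containing phosphoserine nonapeptides representing lipin1 phosphorylation sites. Dephosphorylation was followed as phosphate release under steady-state conditions to derive kcat/Km. The MESG-coupled assay and the molybdate green assay were used as independent read-outs.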

The target in assay [2] is T1, Dullard 46–244. The assay is described as follows: MESG-coupled phosphatase assay. Format: biochemical. The conditions noted are these: MESG-coupled phosphatase assay (EnzChek E-6646), 25°C. An outline of the steps: as §1

Non-standard residues stand in square brackets, D forms with d. No end group written: not given here. pS = N[C@@H](COP(=O)(O)O)C(=O)O

A word on the Km: it is the substrate concentration at which the rate is half of its maximum. As usually defined, the kcat is the number of substrate molecules converted per active site and unit of time at saturation. Broadly, the kcat/Km is the second-order rate constant that governs catalysis at low substrate concentration.

Regarding `O=[N+]([O-])c1ccc(OP(=O)(O)O)cc1` [pNPP, p-nitrophenyl phosphate], in the assay with dullard, the Km is 18000 µM, the kcat was 1 s⁻¹ and the kcat/Km is 56 M⁻¹ s⁻¹.

DNMNT[pS]EDE [S176]: the kcat on Dullard 46–244 [1] was greater than 0.5 s⁻¹.

As to PIL[pS]EGASR [S110], at Dullard 46–244 [1], the Km is 700 µM, the kcat stood at 0.28 ± 0.02 s⁻¹ and the specificity constant (kcat/Km) worked out at 400 M⁻¹ s⁻¹. In addition, the kcat/Km on Dullard 46–244 [2] is 650 M⁻¹ s⁻¹.

For SGSRP[pS]TP [S248], on Dullard 46–244 [1], the Km was 700 µM, the kcat came out at 0.01 ± 0.002 s⁻¹ and the kcat/Km came to 14 M⁻¹ s⁻¹. The kcat/Km on Dullard 46–244 [2] was 750 M⁻¹ s⁻¹.

Source of the values: article PMC3338355 (Biochemistry, 2011).
